Experimental data published in ChEMBL document CHEMBL1759840, “2,3-Substituted quinoxalin-6-amine analogs as antiproliferatives: a structure-activity relationship study” (2011).
The source made the active and inactive calls. No cut-off for these calls is given here.

Columns and labels:
Assay type in all cases: functional
[1] = test system: ASPC1; experiment: Growth inhibition of human AsPC1 cells at 20 uM after 72 hrs by alamar blue assay; settings: for inhibition of growth at 20 µM: ASPC1, 72 h, read-out: GI
Summary of the method: (§1)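 Single-concentration screen at 20 μM with 72 h exposure across a panel of cancer lines: lung A549, pancreatic AsPC1, colon HT29, breast MDA-MB-231, prostate PC3, ovarian SKOV3 and bone U2OS. Growth inhibition read after 72 h.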

[2] = test system: HT-29; experiment: Growth inhibition of human HT-29 cells at 20 uM after 72 hrs by alamar blue assay; settings: for inhibition of growth at 20 µM: HT-29, 72 h, read-out: GI; summary of the method: as §1
[3] = test system: SK-OV-3; experiment: Growth inhibition of human SKOV3 cells at 20 uM after 72 hrs by alamar blue assay; settings: for inhibition of growth at 20 µM: SK-OV-3, 72 h, read-out: GI; summary of the method: as §1
[4] = test system: MDA-MB-231; experiment: Growth inhibition of human MDA-MB-231 cells at 20 uM after 72 hrs by alamar blue assay; settings: for inhibition of growth at 20 µM: MDA-MB-231, 72 h, read-out: GI; summary of the method: as §1
[5] = test system: A549; experiment: Growth inhibition of human A549 cells at 20 uM after 72 hrs by alamar blue assay; settings: for inhibition of growth at 20 µM: A549, 72 h, read-out: GI; summary of the method: as §1
[6] = test system: U2OS; experiment: Growth inhibition of human U2OS cells at 20 uM after 72 hrs by alamar blue assay; settings: for inhibition of growth at 20 µM: read-out: GI; summary of the method: as §1
[7] = test system: PC-3; experiment: Growth inhibition of human PC3 cells at 20 uM after 72 hrs by alamar blue assay; settings: for inhibition of growth at 20 µM: PC-3, 72 h, read-out: GI; summary of the method: as §1

Row | SMILES | inhibition of growth at 20 µM [1] [%] | inhibition of growth at 20 µM [2] [%] | inhibition of growth at 20 µM [3] [%] | inhibition of growth at 20 µM [4] [%] | inhibition of growth at 20 µM [5] [%] | inhibition of growth at 20 µM [6] [%] | inhibition of growth at 20 µM [7] [%] | growth inhibition (GI) [1] | growth inhibition (GI) [2] | growth inhibition (GI) [3] | growth inhibition (GI) [4] | growth inhibition (GI) [5] | growth inhibition (GI) [6] | growth inhibition (GI) [7]
1 | O=C(Nc1ccccc1)Nc1ccc2nc(-c3ccco3)c(-c3ccco3)nc2c1 | 9.6 | 52.1 | 24.7 | 31.3 | 54.6 | 59.6 | 70.6 | – | – | – | – | – | – | –
2 | CC(=O)Nc1ccc2nc(-c3ccccc3)c(-c3ccccc3)nc2c1 | – | – | – | – | – | – | – | inactive | inactive | inactive | inactive | inactive | inactive | inactive
3 | O=C(Nc1ccc2nc(-c3ccccc3)c(-c3ccccc3)nc2c1)N1CCCC1 | 29.4 | – | 18.5 | 16.7 | 11 | 54.2 | 56.9 | – | inactive | – | – | – | – | –
4 | Cc1ccc(S(=O)(=O)N(c2ccc3nc(-c4ccco4)c(-c4ccco4)nc3c2)S(=O)(=O)c2ccc(C)cc2)cc1 | – | – | – | – | – | – | – | inactive | inactive | inactive | inactive | inactive | inactive | inactive
5 | CC(=O)Nc1ccc2nc(C)c(C)nc2c1 | 26.2 | 31.7 | 4 | 25.7 | 23.4 | 31.4 | 21.8 | – | – | – | – | – | – | –
6 | Cc1nc2ccc(NC(=O)Nc3ccccc3)cc2nc1C | – | – | – | – | – | – | – | inactive | inactive | inactive | inactive | inactive | inactive | inactive
7 | Cc1nc2ccc(NC(=O)N3CCCC3)cc2nc1C | – | – | – | – | – | – | – | inactive | inactive | inactive | inactive | inactive | inactive | inactive
8 | O=C(Nc1ccc(-c2ccccc2)cc1)Nc1ccc2nc(-c3ccco3)c(-c3ccco3)nc2c1 | – | 72.4 | – | 50.2 | 13.8 | 46.9 | 88.5 | inactive | – | inactive | – | – | – | –
9 | Cc1ccc(S(=O)(=O)c2c(N)ccc3nc(C)c(C)nc23)cc1 | – | – | – | – | – | – | – | inactive | inactive | inactive | inactive | inactive | inactive | inactive
10 | O=C(Nc1ccc(Cl)cc1)Nc1ccc2nc(-c3ccco3)c(-c3ccco3)nc2c1 | 81.1 | 86.3 | 55.8 | 92.5 | 99.2 | 87.4 | 86.4 | – | – | – | – | – | – | –
11 | Cc1ccc(S(=O)(=O)Nc2ccc3nc(-c4ccccc4)c(-c4ccccc4)nc3c2)cc1 | – | – | – | – | – | – | – | inactive | inactive | inactive | inactive | inactive | inactive | inactive
12 | O=[N+]([O-])c1ccc(NC(=S)Nc2ccc3nc(-c4ccco4)c(-c4ccco4)nc3c2)cc1 | – | 42 | – | 9 | 19.2 | 32.2 | 43.4 | inactive | – | inactive | – | – | – | –
13 | O=C(Nc1ccc2nc(-c3ccco3)c(-c3ccco3)nc2c1)N1CCOCC1 | – | 19.4 | – | 10.9 | 39.7 | – | 48.9 | inactive | – | inactive | – | – | inactive | –
14 | O=[N+]([O-])c1ccc(NC(=S)Nc2ccc3nc(-c4cccs4)c(-c4cccs4)nc3c2)cc1 | – | 23.9 | – | 53.3 | – | 50.6 | 19.5 | inactive | – | inactive | – | inactive | – | –
15 | S=C(Nc1ccccc1)Nc1ccc2nc(-c3cccs3)c(-c3cccs3)nc2c1 | – | – | – | – | – | – | – | inactive | inactive | inactive | inactive | inactive | inactive | inactive
16 | O=C(Nc1ccccc1)Nc1ccc2nc(-c3cccs3)c(-c3cccs3)nc2c1 | – | – | – | – | – | – | – | inactive | inactive | inactive | inactive | inactive | inactive | inactive
17 | S=C(Nc1ccccc1)Nc1ccc2nc(-c3ccccc3)c(-c3ccccc3)nc2c1 | – | – | – | – | – | – | – | inactive | inactive | inactive | inactive | inactive | inactive | inactive
18 | O=C(Nc1ccc2nc(-c3ccco3)c(-c3ccco3)nc2c1)NN1CCC(Cc2ccccc2)CC1 | > 100 | 55.2 | 47.6 | 90.8 | 93.1 | 80.3 | > 100 | – | – | – | – | – | – | –
19 | CC(=O)Nc1ccc2nc(-c3ccco3)c(-c3ccco3)nc2c1 | – | 7.6 | 9 | 20.3 | 57.8 | – | 57.7 | inactive | – | – | – | – | inactive | –
20 | O=C(Nc1ccc(F)cc1)Nc1ccc2nc(-c3ccco3)c(-c3ccco3)nc2c1 | > 100 | 74.2 | – | 38.4 | > 100 | 55.6 | 90.7 | – | – | inactive | – | – | – | –
21 | S=C(Nc1ccccc1)Nc1ccc2nc(-c3ccco3)c(-c3ccco3)nc2c1 | – | 26.1 | – | 19.1 | 18 | 21.4 | 56.8 | inactive | – | inactive | – | – | – | –
22 | Cc1ccc(S(=O)(=O)N(c2ccc3nc(-c4cccs4)c(-c4cccs4)nc3c2)S(=O)(=O)c2ccc(C)cc2)cc1 | – | – | – | – | – | – | – | inactive | inactive | inactive | inactive | inactive | inactive | inactive
23 | Cc1nc2ccc(NC(=O)N3CCCCC3)cc2nc1C | – | – | – | – | – | – | – | inactive | inactive | inactive | inactive | inactive | inactive | inactive
24 | Cc1nc2ccc(NC(=O)NN3CCC(Cc4ccccc4)CC3)cc2nc1C | – | 16.3 | 8.9 | 12.4 | 40.3 | 33.5 | 30.6 | inactive | – | – | – | – | – | –
25 | O=C(Nc1ccc2nc(-c3ccco3)c(-c3ccco3)nc2c1)N1CCCC1 | 11.6 | 16.7 | 16.9 | 18.2 | 23.3 | 46.5 | 53.1 | – | – | – | – | – | – | –
26 | CC(=O)Nc1ccc2nc(-c3cccs3)c(-c3cccs3)nc2c1 | – | – | – | – | – | – | – | inactive | inactive | inactive | inactive | inactive | inactive | inactive
27 | O=C(Nc1ccccc1)Nc1ccc2nc(-c3ccccc3)c(-c3ccccc3)nc2c1 | – | – | – | – | – | – | – | inactive | inactive | inactive | inactive | inactive | inactive | inactive
28 | O=[N+]([O-])c1ccc(NC(=S)Nc2ccc3nc(-c4ccccc4)c(-c4ccccc4)nc3c2)cc1 | 55.5 | 81.2 | 55.8 | 72.6 | 16.6 | 76.1 | 81 | – | – | – | – | – | – | –
